Experimental data taken from ChEMBL document CHEMBL4325893, “Synthesis and antibacterial profiles of targeted triclosan derivatives” (2019).
Converted amounts (≈) assume the structure as drawn.

Tests used:
[1] = Antibacterial activity against Salmonella enterica subspecies enterica serotype Nottingham NCTC 7832 after 18 hrs; type: functional, Salmonella enterica subsp. enterica serovar Nottingham; details: NCTC 7832, 18 h
How it was run: (§1)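 Broth microdilution in Nutrient Broth No. 2; stocks in ethanol diluted to 0.01–128 µg/ml (triclosan) or 0.25–256 µg/ml (glycosides). Overnight 37 °C NB2 cultures diluted 1 in 10^4 in saline and added to the dilutions. Incubation at 37 °C with agitation, OD read every 15 min; MIC is the lowest concentration preventing any OD rise after 18 h.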

[2] = tested on: Staphylococcus aureus; experiment: Antibacterial activity against Staphylococcus aureus NCTC 13758 after 18 hrs; type: functional; details: NCTC 13758, 18 h; how it was run: as §1
[3] = tested on: Enterococcus faecalis; experiment: Antibacterial activity against Enterococcus faecalis ATCC 33186 after 18 hrs; type: functional; details: ATCC 33186, 18 h; how it was run: as §1
[4] = tested on: Streptococcus viridans; experiment: Antibacterial activity against Streptococcus viridans OCC 234 after 18 hrs; type: functional; details: OCC 234, 18 h
How it was run: (§2)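 Broth microdilution in Nutrient Broth No. 2. Ethanol stocks were diluted in broth to 0.01–128 µg/ml for triclosan and 0.25–256 µg/ml for glycosides. Overnight 37°C NB2 cultures were diluted 1 in 10^4 in saline and added to the wells. Plates were incubated at 37°C with OD read every 15 min after agitation. MIC was the lowest concentration giving no OD increase at 18 h.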

[5] = tested on: Serratia marcescens; experiment: Antibacterial activity against Serratia marcescens OCC 217 after 18 hrs; type: functional; details: OCC 217, 18 h; how it was run: as §1
[6] = tested on: Bacillus subtilis; experiment: Antibacterial activity against Bacillus subtilis NCTC 10073 after 18 hrs; type: functional; details: NCTC 10073, 18 h; how it was run: as §1
[7] = tested on: Citrobacter freundii; experiment: Antibacterial activity against Citrobacter freundii OCC 851 after 18 hrs; type: functional; details: OCC 851, 18 h; how it was run: as §1
[8] = tested on: Klebsiella pneumoniae; experiment: Antibacterial activity against Klebsiella pneumoniae ATCC 10031 after 18 hrs; type: functional; details: ATCC 10031, 18 h; how it was run: as §1
[9] = tested on: Escherichia coli; experiment: Antibacterial activity against Escherichia coli ATCC 11775 after 18 hrs; type: functional; how it was run: as §1
[10] = tested on: Escherichia coli; experiment: Antibacterial activity against Escherichia coli NCTC 13216 after 18 hrs; type: functional; details: NCTC 13216, 18 h; how it was run: as §1
[11] = tested on: Escherichia coli; experiment: Antibacterial activity against Escherichia coli ATCC 25922 after 18 hrs; type: functional; details: ATCC 25922, 18 h; how it was run: as §1
[12] = Antibacterial activity against Salmonella enterica subspecies enterica serotype Virchow NCTC 5742 after 18 hrs; type: functional, Salmonella enterica subsp. enterica serovar Virchow; details: NCTC 5742, 18 h; how it was run: as §1
[13] = tested on: Escherichia coli; experiment: Antibacterial activity against Escherichia coli 700728 after 18 hrs; type: functional; details: Escherichia coli, 700728, 18 h; how it was run: as §1
[14] = tested on: Staphylococcus aureus; experiment: Antibacterial activity against Staphylococcus aureus ATCC 25923 after 18 hrs; type: functional; details: ATCC 25923, 18 h; how it was run: as §1
[15] = tested on: Escherichia coli; experiment: Antibacterial activity against Escherichia coli ATCC 10536 after 18 hrs; type: functional; details: ATCC 10536, 18 h; how it was run: as §1
[16] = Antibacterial activity against Salmonella enterica subspecies enterica serotype Dublin OCC 627 after 18 hrs; type: functional, Salmonella enterica subsp. enterica serovar Dublin; details: OCC 627, 18 h; how it was run: as §1
[17] = tested on: Staphylococcus haemolyticus; experiment: Antibacterial activity against Staphylococcus haemolyticus OCC 2223 after 18 hrs; type: functional; details: OCC 2223, 18 h; how it was run: as §2
[18] = tested on: Citrobacter freundii; experiment: Antibacterial activity against Citrobacter freundii 8090 after 18 hrs; type: functional; details: Citrobacter freundii, 8090, 18 h; how it was run: as §1
[19] = Antibacterial activity against Salmonella enterica subspecies enterica serotype Pullorum OCC 273 after 18 hrs; type: functional, Salmonella enterica subsp. enterica serovar Pullorum; details: OCC 273, 18 h; how it was run: as §1
[20] = tested on: Staphylococcus aureus; experiment: Antibacterial activity against Staphylococcus aureus ATCC 9144 after 18 hrs; type: functional; details: ATCC 9144, 18 h; how it was run: as §1
[21] = tested on: Klebsiella aerogenes; experiment: Antibacterial activity against Klebsiella aerogenes NCTC 8167 after 18 hrs; type: functional; details: NCTC 8167, 18 h; how it was run: as §1
[22] = tested on: Staphylococcus saprophyticus; experiment: Antibacterial activity against Staphylococcus saprophyticus ATCC 15305 after 18 hrs; type: functional; details: ATCC 15305, 18 h; how it was run: as §2
[23] = tested on: Enterococcus faecium; experiment: Antibacterial activity against Enterococcus faecium ATCC 19434 after 18 hrs; type: functional; details: ATCC 19434, 18 h; how it was run: as §1
[24] = tested on: Staphylococcus epidermidis; experiment: Antibacterial activity against Staphylococcus epidermidis ATCC 12228 after 18 hrs; type: functional; details: ATCC 12228, 18 h; how it was run: as §1
[25] = tested on: Streptococcus pneumoniae; experiment: Antibacterial activity against Streptococcus pneumoniae ATCC 49619 after 18 hrs; type: functional; details: ATCC 49619, 18 h; how it was run: as §2
[26] = tested on: Staphylococcus aureus; experiment: Antibacterial activity against Staphylococcus aureus ATCC 6538 after 18 hrs; type: functional; details: ATCC 6538, 18 h; how it was run: as §1
[27] = tested on: Aeromonas hydrophila; experiment: Antibacterial activity against Aeromonas hydrophila OCC 778 after 18 hrs; type: functional; details: OCC 778, 18 h; how it was run: as §1
[28] = tested on: Escherichia hermannii; experiment: Antibacterial activity against Escherichia hermannii 33650 after 18 hrs; type: functional; details: Atlantibacter hermannii, 33650, 18 h; how it was run: as §1
[29] = tested on: Streptococcus agalactiae; experiment: Antibacterial activity against Streptococcus agalactiae OCC 182 after 18 hrs; type: functional; details: OCC 182, 18 h; how it was run: as §2

Compound: Oc1cc(Cl)ccc1Oc1ccc(Cl)cc1Cl [TRICLOSAN]
- MIC [1]: 0.5 to 1 µg/mL (≈ 1.73 to 3.45 µM)
- MIC [2]: 0.01 µg/mL (≈ 0.0345 µM)
- MIC [3]: 8 µg/mL (≈ 27.6 µM)
- MIC [4]: 4 µg/mL (≈ 13.8 µM)
- MIC [5]: 64 µg/mL (≈ 221 µM)
- MIC [6]: 1 µg/mL (≈ 3.45 µM)
- MIC [7]: 0.5 µg/mL (≈ 1.73 µM)
- MIC [8]: 0.1 µg/mL (≈ 0.345 µM)
- MIC [9]: 0.1 to 0.5 µg/mL (≈ 0.345 to 1.73 µM)
- MIC [10]: 0.1 to 0.5 µg/mL (≈ 0.345 to 1.73 µM)
- MIC [11]: 0.1 to 0.5 µg/mL (≈ 0.345 to 1.73 µM)
- MIC [12]: 0.5 to 1 µg/mL (≈ 1.73 to 3.45 µM)
- MIC [13]: 0.1 to 0.5 µg/mL (≈ 0.345 to 1.73 µM)
- MIC [14]: 0.01 µg/mL (≈ 0.0345 µM)
- MIC [15]: 0.1 to 0.5 µg/mL (≈ 0.345 to 1.73 µM)
- MIC [16]: 0.5 to 1 µg/mL (≈ 1.73 to 3.45 µM)
- MIC [17]: 0.01 µg/mL (≈ 0.0345 µM)
- MIC [18]: 0.5 µg/mL (≈ 1.73 µM)
- MIC [19]: 0.5 to 1 µg/mL (≈ 1.73 to 3.45 µM)
- MIC [20]: 0.01 µg/mL (≈ 0.0345 µM)
- MIC [21]: 0.5 µg/mL (≈ 1.73 µM)
- MIC [22]: 0.01 µg/mL (≈ 0.0345 µM)
- MIC [23]: 4 µg/mL (≈ 13.8 µM)
- MIC [24]: 0.01 µg/mL (≈ 0.0345 µM)
- MIC [25]: 1 µg/mL (≈ 3.45 µM)
- MIC [26]: 0.01 µg/mL (≈ 0.0345 µM)
- MIC [27]: 8 µg/mL (≈ 27.6 µM)
- MIC [28]: 0.5 µg/mL (≈ 1.73 µM)
- MIC [29]: 4 µg/mL (≈ 13.8 µM)
